Assay outcomes from PubChem BioAssay.
In the library only some 2.4% were active in any assay of this set; here they are far more common.
LANA-H2A inh = blocks KSHV LANA binding to histone H2A/H2B. cell-free LANA-H2A/H2B peptide, fluorescence polarization. inhibition, % (concentration not given with the values). 0.6% of 320,000 active. AID 2629; in the data active = inhibition mostly above about 10%, no sharp cut-off; inactive = mostly below about 6.7%
Runt-SMMHC FRET = blocks binding of human RUNX1 Runt domain to CBFb-SMMHC; Q01196+Q13951; Cerulean-Runt/Venus-CBFb-SMMHC FRET ratio 530/480, 1 h; inhibition, % at 20 µM; 0.74% of 220,000 active; AID 1434;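 active = mean inhibition across duplicate retests at 20 µM reaching about 50%, limit read from the data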;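 also: 0% = DMSO wells and 100% = wells with excess untagged CBFb-SMMHC; inhibitors lower the FRET ratio by blocking Runt binding to CBFb-SMMHC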
Runt-CBFb FRET = inhibitors of human RUNX1 Runt domain binding to CBFb. Cerulean-Runt/Venus-CBFb FRET ratio 530/480, 1 h. inhibition, % at 20 µM. 0.46% of 220,000 active;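 active = inhibition over about 50% at 20 µM in the single-dose screen, limit read from the data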;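 also: 0% = DMSO wells and 100% = excess unlabeled CBFb competitor control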
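test system = Cerulean-tagged RUNX1 Runt domain (FRET donor) fusion protein | reagent = Venus-CBFb binding partner, 100 nM | incubation = protein complex preformed 1 h, compound exposure 1 h, room temperature, dark | detection = FRET fluorescence | read-out basis = loss of energy transfer signal | controls = 5 µM unlabeled CBFb as full-inhibition high control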
RanGTP-Impb inh = inhibitors of RanGTP-importin-beta interaction, primary screen, biochemical, FRET, CFP-Ran, YFP-importin-beta, homogeneous. cell-free CFP-Ran/YFP-importin-beta FRET ratio. inhibition, % (concentration not given with the values). 1.1% of 300,000 active. AID 2216;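 active = more than half of the replicate wells show a fall in the fluorescence ratio signal beyond about 16%, limit read from the data, passing the limit was not always enough; inconclusive = exactly half of the replicate wells pass the set limit; inactive = fewer than half of replicates pass the limit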;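 also: 0% = DMSO wells and 100% = Ran loaded with GDP instead of GTP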
EBV gp42 block = inhibitors of Epstein-Barr virus glycoprotein 42. Q1HVG2. Fluorescence polarization binding assay, mP read-out. inhibition, % (tested at 21.74 µM). 0.42% of 220,000 active; in the data active = inhibition above about 50%
Target sequence (Q1HVG2 whole entry, looked up): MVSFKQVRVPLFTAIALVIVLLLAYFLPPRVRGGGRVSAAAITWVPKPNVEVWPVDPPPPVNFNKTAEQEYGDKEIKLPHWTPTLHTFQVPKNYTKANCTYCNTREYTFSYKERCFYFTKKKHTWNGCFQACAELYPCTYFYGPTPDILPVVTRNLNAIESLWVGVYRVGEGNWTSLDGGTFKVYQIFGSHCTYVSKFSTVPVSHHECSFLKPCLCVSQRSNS
MEX-5 binding = C. elegans MEX-5 TCR-2 RNA binding activity; MEX-5/FITC-TCR2 RNA binding, fluorescence polarization; hits give low values; activity score (negative = inhibition of binding), % at 10 µM; AID 1832; 0.38% of 300,000 active;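 active = inhibition past about -25% in most replicates, and total fluorescence under double the plate's negative control median, limit read from the data; inconclusive = replicates evenly split on the limit, or fluorescence at least double controls; inactive = too little inhibition in most replicates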;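 also: 0% = DMSO and -100% = 5 µM competing unlabeled TCR2 RNA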
Target sequence (Q9XUB2 whole entry, looked up): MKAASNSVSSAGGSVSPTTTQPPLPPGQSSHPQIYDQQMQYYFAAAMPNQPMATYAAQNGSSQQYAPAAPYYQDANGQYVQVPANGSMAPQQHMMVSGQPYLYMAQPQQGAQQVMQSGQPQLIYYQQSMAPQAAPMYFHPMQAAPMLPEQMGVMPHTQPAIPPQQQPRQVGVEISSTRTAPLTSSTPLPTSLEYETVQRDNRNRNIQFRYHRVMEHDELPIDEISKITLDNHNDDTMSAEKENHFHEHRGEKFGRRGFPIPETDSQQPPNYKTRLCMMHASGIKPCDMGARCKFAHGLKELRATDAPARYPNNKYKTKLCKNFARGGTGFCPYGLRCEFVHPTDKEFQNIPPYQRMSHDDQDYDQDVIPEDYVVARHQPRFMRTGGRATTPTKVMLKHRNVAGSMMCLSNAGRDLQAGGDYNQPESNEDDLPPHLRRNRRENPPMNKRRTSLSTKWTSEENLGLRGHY
YIC counter = counter-screen: alters YIC FRET probe signal; IC50, µM; Purified YIC probe, intramolecular FRET ratio YFP/CFP; shares compounds with RanGTP-Impb inh; 40% of 1,000 active;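 active = fitted half-maximal inhibitory concentration no more than tenfold above the top dose tested; inconclusive = flat fit with 30 to 70% activity, or poor fit; inactive = half-maximal concentration beyond tenfold above the top dose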
An asterisk follows results filed as active; ? = inconclusive; . = not tested or not shown.

SMILES | LANA-H2A inh | Runt-SMMHC FRET | Runt-CBFb FRET | RanGTP-Impb inh | EBV gp42 block | MEX-5 binding | YIC counter
O=C(CN1CC(=O)Oc2ccccc21)NCc1ccco1 | -1 | 3 | 5 | 19* | 0 | -1 | >50
Oc1c(C(Nc2nc3ccccc3s2)c2ccco2)ccc2cccnc12 (configuration not stated) | 5 | 4 | 7 | 22* | 2 | 3 | >50
CCc1ccc(N(C(=O)c2snc(C(N)=O)c2N)C(C(=O)NC2CCCC2)c2ccco2)cc1 (configuration not stated) | 0 | . | . | 5 | . | 0 | .
CCn1c(SCc2nc(-c3ccccc3)no2)nnc1-c1cccs1 | -1 | 1 | -1 | 24* | -19 | 1 | >50
CCSc1nnc(NC(=O)CCNC(=O)c2ccccc2Cl)s1 | 0 | . | . | . | . | . | .
O=C(C1=C(O)C(=O)N(CC2CCCO2)C1c1ccccc1)c1ccco1 (configuration not stated) | -2 | . | . | -5 | . | 0 | .
Cc1sc2ncnc(OCC(=O)NC3CCS(=O)(=O)C3)c2c1C (configuration not stated) | -2 | -4 | 0 | 2 | -1 | -1 | .
N#CC1=C(N)N2C(=C(C#N)C1c1ccc(Br)cc1)Nc1ccccc12 (configuration not stated) | -5 | 60* | 19 | 23* | -17 | -4 | .
O=C(c1cc2ccccc2oc1=O)N1CCN(CCc2ccccc2)CC1 | 13 | 77* | 50 | 33* | 9 | 1 | 7.3*
CCCc1cc(=O)oc2c(CN3CCN(C)CC3)c(O)c(Cl)cc12 | 0 | 101* | 123* | 50* | -10 | -1 | 31*
CCc1ccc(C2C(C#N)=C(N)SC(N)=C2C#N)cc1 | -17 | 28 | 12 | 39* | -53 | -1 | >50
Cc1ccc(Nc2nc3ccccc3s2)c(C)c1 | -2 | 1 | 0 | 1 | -3 | 2 | .
CC(=O)c1ccc(NC(=O)CSc2ccsc2[N+](=O)[O-])cc1 | . | -13 | -5 | -5 | 51* | -4 | .
CC(=O)OC1CC[C@@]2(C)C(CCC3C2CC(=O)[C@@]2(C)C3CC3CC(C)=CC(=O)C32)C1 (some centres not stated) | -3 | 2 | -4 | 4 | -13 | 4 | .
COc1ccccc1C(=O)NC(=S)Nc1ccc(N2CCCC2)cc1 | 0 | 2 | 1 | 20* | -1 | -1 | >50
CCOc1ccc(N2CC(C(=O)Nc3nnc(Cc4ccccc4)s3)CC2=O)cc1 (configuration not stated) | -5 | . | . | -1 | . | -1 | .
COc1ccc(S(=O)Cc2ccc(C(=O)NC3CC3)o2)cc1 (configuration not stated) | 0 | . | . | 39* | . | -12 | >50
O=C(CCN1C(=O)C2C3C=CC(C3)C2C1=O)N1CCCCC1 (configuration not stated) | -4 | -2 | 0 | ? | -13 | 1 | .
Cc1nc(-c2cccs2)ccc1C(=O)O | -1 | 10 | 3 | -3 | -8 | 0 | .
N#CC1=C(N)SC(N)=C(C#N)C1c1cccc(Oc2ccccc2)c1 | -3 | 78* | 39 | 24* | -31 | 1 | >50
CCSc1nnc(-c2cc(Br)ccc2N=Cc2c(C)[nH]n(-c3ccccc3)c2=O)c(=O)[nH]1 | 2 | -10 | -1 | 18* | -9 | -3 | >50
Cc1ccc(C2=CC(c3ccccc3)n3ncnc3N2)c(C)c1 (configuration not stated) | -4 | . | . | 19* | . | 0 | >50
Cc1cccc2cc(C#N)c(NCCNC(=O)COc3ccccc3)nc12 | 4 | 0 | 11 | 20* | 1 | 1 | 27*
Cc1c(NC(=S)N/N=C/c2cccc(O)c2)c(=O)n(-c2ccccc2)n1C | 0 | 1 | -3 | -3 | 6 | -4 | .
COc1cccc(N2CCN(C(=O)c3cc4c(=O)n(Cc5ccccc5)ccc4nc3C)CC2)c1 | 2 | . | . | 16* | . | 3 | >50
SMILES | LANA-H2A inh | Runt-SMMHC FRET | Runt-CBFb FRET | RanGTP-Impb inh | EBV gp42 block | MEX-5 binding | YIC counter
Fc1ccccc1N1CC(c2ccccc2)C(c2cccs2)=N1 (configuration not stated) | 7 | 62* | 28 | 20* | 8 | 2 | 14*
O=C(Nc1nc2ccc(S(=O)(=O)N3CCCCC3)cc2s1)c1cccnc1 | -20 | -7 | -11 | 22* | -15 | -4 | >26
COc1ccc(CCNC(=O)COC(=O)CCC(=O)c2ccc(F)cc2)cc1OC | -2 | -1 | 0 | 1 | 2 | 0 | .
CC(C)c1ccc2nc3sc(C(=O)N4CCc5ccccc5C4)c(N)c3cc2c1 | -3 | -4 | . | -12 | 20 | -16 | .
Cn1c(N)c(C(=O)COC(=O)C2(c3ccc(F)cc3)CCCC2)c(=O)n(C)c1=O | -3 | -1 | -4 | 22* | -19 | -3 | >50
Cn1c(O)c(C2=c3ccccc3=NC2=O)[nH]c1=S | 0 | -6 | -2 | 2 | -19 | -1 | .
CC(=S)/C=C1\Sc2ccccc2N1C | 0 | 37 | 48 | -1 | -7 | 6 | .
C[C@@H](OC(=O)N1CCCCC1)[C@H]1O[C@]2(C)CCCC[C@H]1O2 | 3 | . | . | . | . | . | .
CN1CCc2c(sc(NC(=O)c3ccc(S(=O)(=O)N4CCOCC4)cc3)c2C(N)=O)C1 | -3 | 2 | 1 | 19* | -36 | -3 | 46*
Cc1cc(C)c2oc(=O)cc(CN3CCCCC3)c2c1 | 7 | . | . | 7 | . | -1 | .
CCCC(=O)N1CCN(S(=O)(=O)c2cc(Cl)ccc2OC)CC1 | 5 | -4 | -1 | 1 | -11 | 0 | .
COc1ccc2c(c1)O/C(=C\c1ccco1)C2=O | -1 | 61* | 14 | 21* | -21 | -5 | 19*
COc1ccc(CCNC(=O)c2cc3c(=O)n4ccccc4nc3n(CCCN3CCOCC3)c2=N)cc1 | -8 | . | . | 20* | . | 1 | 21*
O=C(N/N=C/c1ccc(-c2cccc([N+](=O)[O-])c2)o1)c1ccccc1O | 0 | 4 | 4 | 4 | 5 | 3 | .
CCCOC(=S)NC(=O)c1sc2ccccc2c1Cl | 1 | 3 | 0 | 31* | -17 | 0 | >50
CC(=O)Oc1ccc(C(=O)Nc2cccc(NC(=O)c3ccco3)c2)cc1 | -2 | . | . | 0 | . | 2 | .
O=C(c1ccco1)N1CCCN(Cc2cn[nH]c2-c2ccc(-c3ccccc3)cc2)CC1 | -1 | 1 | -8 | 2 | -18 | -1 | .
O=C(CSc1ccc(Cl)cc1)Nc1ccc(-c2nc3ccccc3[nH]2)cc1 | -4 | -11 | -6 | 0 | -25 | -1 | .
